A short description of series [1]: folding enthalpy; higher = less favourable; fluorescence melt of hairpins on a sequencing array, two-state fit. Particulars: sodium 0.088 M. The method, boiled down:
(§1)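 Cy3 signals were normalised both to pre-quench Cy3 and to control constructs. They came from library hairpins carrying annealed Cy3 and quencher oligos on a sequenced MiSeq flow cell, imaged in 50 mM Na-HEPES pH 8.0, 25 mM NaCl, in 2.5 °C steps up to 60 °C. Bootstrapped two-state fits gave melting temperature and folding enthalpy, and four replicates were combined by inverse variance. Fitted temperatures were then raised by 9.35 °C to match UV melts.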

The nature of series [2]: melting temperature; fluorescence melt of hairpins on a sequencing array, two-state fit, raised by 9.35 °C to match UV melts. To be noted: sodium 0.088 M. The method, boiled down:
as §1

Regarding GGTGCAGGAAACTGCATC (.(((((....))))).), the folding enthalpy in series [1] was -22.4 kcal/mol. The Tm in series [2] stood at 53 °C.
GGTGCCACGAAAGTGACC (((..(((....)))))): the folding enthalpy in series [1] is -15.5 kcal/mol. The Tm in series [2] worked out at 35.5 °C.
The matching figures for GGTGCCCCGAAAGGGACC (((..(((....)))))): -16.2 kcal/mol and 47.9 °C.
The matching figures for GGTGCCGGAAACGGTACC (((.(((....))).))): -35.8 kcal/mol and 64.1 °C.
The matching figures for GGTGCCTCGAAAGAGACC (((..(((....)))))): -15 kcal/mol and 30.8 °C.
As for GGTGCGGGAAACCGCATC (.(((((....))))).), the folding enthalpy in series [1] is -15.7 kcal/mol. Further, the Tm in series [2] is 60.4 °C.
The matching figures for GGTGCTCGAAAGAGTACC (((.(((....))).))): -45.9 kcal/mol and 60 °C.
The matching figures for GGTGCTGGAAACAGTACC (((.(((....))).))): -43.3 kcal/mol and 53.5 °C.
The matching figures for GGTGGAACGAAAGTTACC (((..(((....)))))): -17.3 kcal/mol and 36.5 °C.
In the case of GGTGGAGGAAACTCCACC (((((((....))))))), the folding enthalpy in series [1] was -38.6 kcal/mol. Also, in series [2], the Tm came to 67.5 °C.
The matching figures for GGTGGAGGAAACTCTACC (((.(((....))).))): -35.8 kcal/mol and 48 °C.
The matching figures for GGTGGCCGAAAGGCTACC (((.(((....))).))): -29.6 kcal/mol and 67.3 °C.
The matching figures for GGTGGCGAAAGCCAAACC ((((((....)))..))): -14.2 kcal/mol and 47.2 °C.
Regarding GGTGGCGAAAGCCAACC ((((((....))).))), the folding enthalpy in series [1] was -16.9 kcal/mol. Further, the Tm in series [2] worked out at 64.5 °C.
On to GGTGGCGAAAGCCAGACC ((((((....)))..))), for which the folding enthalpy in series [1] was -12.6 kcal/mol. In series [2], the Tm was 46.9 °C.
As for GGTGGCGAAAGCCATACC ((((((....)))..))), in series [1], the folding enthalpy was -12 kcal/mol. For the same sequence, in series [2], the Tm was 45.6 °C.
Turning to GGTGGCGAAAGCCTACC ((((((....))).))), in series [1], the folding enthalpy was -17.1 kcal/mol. Also, the Tm in series [2] came out at 56.2 °C.
For the sequence GGTGGGGGAAACCCTACC (((.(((....))).))), the folding enthalpy in series [1] is -27.1 kcal/mol. Also, the Tm in series [2] came out at 52.7 °C.
The matching figures for GGTGGGGGAAACCTCACC ((((.((....)).)))): -39.5 kcal/mol and 53.5 °C.
The matching figures for GGTGGGTCGAAAGACACC (((..(((....)))))): -12.4 kcal/mol and 50.9 °C.
The matching figures for GGTGGTGGAAACACTACC (((.(((....))).))): -29.8 kcal/mol and 52.9 °C.
Turning to GGTGGTGGAAACACTGCC ((..(((....)))..)), in series [1], the folding enthalpy was -25.5 kcal/mol. For the same sequence, in series [2], the Tm is 47.2 °C.
GGTGGTGGAAACGCTACC (((.(.(....).).))): the folding enthalpy in series [1] was -28.1 kcal/mol. Besides, in series [2], the Tm worked out at 40.4 °C.
Regarding GGTGTCACGAAAGTGACC (((..(((....)))))), in series [1], the folding enthalpy is -10.2 kcal/mol. The Tm in series [2] is 50 °C.
On to GGTGTCGAAAGACAAACC ((((((....)))..))), for which the folding enthalpy in series [1] was -16.6 kcal/mol. The Tm in series [2] was determined as 44.4 °C.
The matching figures for GGTGTCGAAAGACACACC ((((((....)))..))): -9.34 kcal/mol and 52.5 °C.
The matching figures for GGTGTCGAAAGACGAACC ((((((....)))..))): -18.8 kcal/mol and 40.9 °C.
For the sequence GGTGTCGGAAACAACACC (((((.(....).))))), in series [1], the folding enthalpy is -36.1 kcal/mol. Besides, the Tm in series [2] is 45.2 °C.
The matching figures for GGTGTCGGAAACGGTACC (((..((....))..))): -28.6 kcal/mol and 40.9 °C.
The matching figures for GGTGTGGAAACACACC ((((((....)))))): -30.2 kcal/mol and 66.6 °C.
The matching figures for GGTGTGGGAAACTACGCC ((.((.(....).)).)): -29.6 kcal/mol and 43.4 °C.
Regarding GGTGTTGGAAACAACATC (.(((((....))))).), the folding enthalpy in series [1] was -24.3 kcal/mol. In series [2], the Tm was 48.2 °C.
The matching figures for GGTTAACGAAAGTTGACC (((.(((....))).))): -27.6 kcal/mol and 53.2 °C.
The matching figures for GGTTAAGGAAACCTAACC (((((.(....).))))): -25 kcal/mol and 35.2 °C.
The matching figures for GGTTAAGGAAACTTAGCC ((.((((....)))).)): -28 kcal/mol and 38.5 °C.
For GGTTACGAAAGTAAGACC ((((((....)))..))), the folding enthalpy in series [1] is -15 kcal/mol. For the same sequence, the Tm in series [2] came out at 34.5 °C.
The matching figures for GGTTACGAAAGTACAACC ((((((....)))..))): -19.1 kcal/mol and 36.1 °C.
The matching figures for GGTTACGAAAGTACACC ((((((....))).))): -22.7 kcal/mol and 42.2 °C.
The matching figures for GGTTACGGAAACGTGACC (((.(((....))).))): -36.4 kcal/mol and 53.4 °C.
In the case of GGTTACGGAAACGTGATC (.(.(((....))).).), the folding enthalpy in series [1] was -16.3 kcal/mol. Moreover, in series [2], the Tm was 30.4 °C.
The matching figures for GGTTACTCGAAAGAGACC (((..(((....)))))): -11.8 kcal/mol and 25 °C.
On to GGTTAGCGAAAGCTCACC (((.(((....))).))), for which, in series [1], the folding enthalpy was -26.6 kcal/mol. In addition, in series [2], the Tm stood at 49.1 °C.
Regarding GGTTAGGGAAACCTAATC (.(((((....))))).), the folding enthalpy in series [1] is -27.7 kcal/mol. Also, the Tm in series [2] amounted to 37.9 °C.
The matching figures for GGTTAGGGAAACTTGACC (((.(.(....).).))): -18.9 kcal/mol and 28 °C.
The matching figures for GGTTATCGAAAGATTACC (((.(((....))).))): -31.1 kcal/mol and 43.5 °C.
The matching figures for GGTTATGGAAACATAATC (.(((((....))))).): -31.2 kcal/mol and 36 °C.
Consider GGTTATGGAAACGTAACC (((((.(....).))))), for which the folding enthalpy in series [1] is -40.6 kcal/mol. The Tm in series [2] came to 45.8 °C.
The matching figures for GGTTCAGGAAACTGAACC (((((((....))))))): -41.4 kcal/mol and 63.8 °C.
The matching figures for GGTTCAGGAAACTGAATC (.(((((....))))).): -30.1 kcal/mol and 44.2 °C.
The matching figures for GGTTCAGGAAACTGAGCC ((.((((....)))).)): -30.2 kcal/mol and 50 °C.
As for GGTTCCACGAAAGTGACC (((..(((....)))))), in series [1], the folding enthalpy was -15.1 kcal/mol. Moreover, the Tm in series [2] stood at 31.6 °C.
The matching figures for GGTTCCCGAAAGGGTACC (((.(((....))).))): -33.6 kcal/mol and 57.5 °C.
The matching figures for GGTTCCGAAAGGAGCACC ((((((....)))..))): -13.8 kcal/mol and 39.1 °C.
The matching figures for GGTTCCGAAAGGATAACC ((((((....)))..))): -20.5 kcal/mol and 43.5 °C.
With GGTTCCGAAAGGATACC ((((((....))).))), the folding enthalpy in series [1] is -28.1 kcal/mol. The Tm in series [2] is 48.8 °C.
The matching figures for GGTTCCGGAAACGGAATC (.(((((....))))).): -23.9 kcal/mol and 51.4 °C.
GGTTCCGGAAACGGGACC (((.(((....))).))): the folding enthalpy in series [1] is -47.1 kcal/mol. Moreover, the Tm in series [2] is 58.5 °C.
The matching figures for GGTTCGGGAAACCGAATC (.(((((....))))).): -27.1 kcal/mol and 50.6 °C.
As for GGTTCGGGAAACCGAGCC ((.((((....)))).)), the folding enthalpy in series [1] is -40.4 kcal/mol. Moreover, the Tm in series [2] amounted to 58.3 °C.
The matching figures for GGTTCGGGAAACTGAACC (((((.(....).))))): -47.2 kcal/mol and 53.2 °C.
The matching figures for GGTTCGGGAAACTGGACC (((.(.(....).).))): -29.2 kcal/mol and 41.2 °C.
The matching figures for GGTTCTGCGAAAGCAACC (((..(((....)))))): -12.3 kcal/mol and 31.1 °C.
Regarding GGTTGAGGAAACCCAACC (((((.(....).))))), in series [1], the folding enthalpy was -39.4 kcal/mol. In series [2], the Tm was 45.2 °C.
With GGTTGAGGAAACTCAGCC ((.((((....)))).)), the folding enthalpy in series [1] was -33.4 kcal/mol. Besides, in series [2], the Tm was determined as 50 °C.
The matching figures for GGTTGAGGAAACTCAGTC (..((((....))))..): -14.5 kcal/mol and 30.9 °C.
The matching figures for GGTTGAGGAAACTTAACC ((((.((....)).)))): -31.9 kcal/mol and 39.8 °C.
The matching figures for GGTTGCACGAAAGTGACC (((..(((....)))))): -11.2 kcal/mol and 34.2 °C.
As for GGTTGCCGAAAGGCTACC (((.(((....))).))), the folding enthalpy in series [1] is -29.6 kcal/mol. Also, the Tm in series [2] turned out to be 61.8 °C.
The matching figures for GGTTGCGAAAGCAAACC ((((((....))).))): -20 kcal/mol and 61.8 °C.
The matching figures for GGTTGCGAAAGCACTACC ((((((....)))..))): -11.9 kcal/mol and 37.4 °C.
The matching figures for GGTTGCGAAAGCAGGACC ((((((....)))..))): -19.2 kcal/mol and 37.8 °C.
For the sequence GGTTGCGAAAGCAGTACC ((((((....)))..))), the folding enthalpy in series [1] was -16.9 kcal/mol. The Tm in series [2] was 43.3 °C.
For GGTTGCGCGAAAGCGACC (((..(((....)))))), the folding enthalpy in series [1] is -18 kcal/mol. Further, the Tm in series [2] was 42.8 °C.

Values taken from the array DNA melting data of Ke et al. (doi:10.1101/2024.01.08.574731).
